ChEMBL document CHEMBL3232930, “One-pot, four-component synthesis of novel cytotoxic agents 1-(5-aryl-1,3,4-oxadiazol-2-yl)-1-(1H-pyrrol-2-yl)methanamines” (Eur J Med Chem, 2014)

Experiments:
[1] = Cytotoxicity against human HT1080 cells assessed as reduction in cell viability after 24 hrs by MTT assay; assay type: functional, cell-based; conditions: HT-1080, 24 h
Summary of the method: (§1)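 15,000 exponential-phase cells per well were seeded and incubated 24 h, then exposed to a range of test concentrations. Medium alone served as the negative control and doxorubicin as the positive control. MTT (5 mg/mL stock) was added for a further 4 h, and the formazan was dissolved in DMSO. Percent inhibition versus control was calculated, and IC50 was taken from the dose–inhibition curve. Each experiment was run three times.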

MCF7 [2] = assay: Cytotoxicity against human MCF7 cells assessed as reduction in cell viability after 24 hrs by MTT assay; assay type: functional, cell-based; conditions: MCF7, 24 h; summary of the method: as §1
A549 = assay: Cytotoxicity against human A549 cells assessed as reduction in cell viability after 24 hrs by MTT assay; assay type: functional, cell-based; conditions: A549, 24 h; summary of the method: as §1
HT-29 = assay: Cytotoxicity against human HT-29 cells assessed as reduction in cell viability after 24 hrs by MTT assay; assay type: functional, cell-based; conditions: HT-29, 24 h; summary of the method: as §1
MCF7 [3] = assay: Ratio of doxorubicin IC50 to compound IC50 for human MCF7 cells assessed as reduction in cell viability after 24 hrs by MTT assay; assay type: functional

Cc1ccc(-c2nnc(C(NCc3ccccc3)c3ccc[nH]3)o2)cc1 (stereo not drawn)
IC50 [1]: 909 µM
IC50 (MCF7 [2]): 1120 µM
IC50 (A549): 744 µM
IC50 (HT-29): 249 µM

COc1ccc(-c2nnc(C(NCc3ccccc3)c3ccc[nH]3)o2)c(OC)c1 (stereo not drawn)
IC50 [1]: 418 µM
IC50 (MCF7 [2]): 471 µM
IC50 (A549): 296 µM
IC50 (HT-29): 392 µM

COc1ccc(CNC(c2ccc[nH]2)c2nnc(-c3cccc(Cl)c3)o2)cc1 (stereo not drawn)
IC50 [1]: 84.6 µM
IC50 (MCF7 [2]): 41.7 µM
IC50 (A549): 77.5 µM
IC50 (HT-29): 95.6 µM

COc1ccc(CNC(c2ccc[nH]2)c2nnc(-c3ccccc3)o2)cc1 (stereo not drawn)
IC50 [1]: 175 µM
IC50 (MCF7 [2]): 142 µM
IC50 (A549): 278 µM
IC50 (HT-29): 286 µM

Clc1cccc(-c2nnc(C(NCc3ccccc3)c3ccc[nH]3)o2)c1 (stereo not drawn)
IC50 [1]: 41.1 µM
IC50 (MCF7 [2]): 56.7 µM
IC50 (A549): 62.2 µM
IC50 (HT-29): 48.3 µM

c1ccc(CNC(c2ccc[nH]2)c2nnc(-c3ccccc3)o2)cc1 (stereo not drawn)
IC50 [1]: 231 µM
IC50 (MCF7 [2]): 216 µM
IC50 (A549): 187 µM
IC50 (HT-29): 198 µM

COc1ccc(-c2nnc(C(NCc3ccc(F)cc3)c3ccc[nH]3)o2)cc1 (stereo not drawn)
IC50 [1]: 14.7 µM
IC50 (MCF7 [2]): 28.9 µM
IC50 (A549): 52.8 µM
IC50 (HT-29): 39.4 µM

COc1ccccc1CNC(c1ccc[nH]1)c1nnc(-c2ccccc2)o1 (stereo not drawn)
IC50 [1]: 278 µM
IC50 (MCF7 [2]): 441 µM
IC50 (A549): 362 µM
IC50 (HT-29): 392 µM

COc1cccc2c1C(=O)c1c(O)c3c(c(O)c1C2=O)C[C@@](O)(C(=O)CO)C[C@@H]3O[C@H]1C[C@H](N)[C@H](O)[C@H](C)O1 [DOXORUBICIN]
IC50 [1]: 15.4 µM
IC50 (MCF7 [2]): 16.9 µM
IC50 (A549): 13.6 µM
IC50 (HT-29): 16 µM

Cc1cccc(-c2nnc(C(NCc3ccccc3)c3ccc[nH]3)o2)c1 (stereo not drawn)
IC50 [1]: 311 µM
IC50 (MCF7 [2]): 480 µM
IC50 (A549): 430 µM
IC50 (HT-29): 202 µM

Fc1cc(-c2nnc(C(NCc3ccccc3)c3ccc[nH]3)o2)c(Cl)cc1Cl (stereo not drawn)
IC50 [1]: 25.6 µM
IC50 (MCF7 [2]): 21.7 µM
IC50 (A549): 27.5 µM
IC50 (HT-29): 20 µM

Clc1ccc(-c2nnc(C(NCc3ccccc3)c3ccc[nH]3)o2)cc1 (stereo not drawn)
IC50 [1]: 41 µM
IC50 (MCF7 [2]): 46.2 µM
IC50 (A549): 73.8 µM
IC50 (HT-29): 54.5 µM

Cc1ccc(CNC(c2ccc[nH]2)c2nnc(-c3ccc(Br)cc3)o2)cc1 (stereo not drawn)
Ratio IC50 (MCF7 [3]): 4
IC50 [1]: 51.9 µM
IC50 (MCF7 [2]): 4.3 µM
IC50 (A549): 53.9 µM
IC50 (HT-29): 49.5 µM

Clc1cccc(-c2nnc(C(NCc3ccc(Cl)c(Cl)c3)c3ccc[nH]3)o2)c1 (stereo not drawn)
IC50 [1]: 25.1 µM
IC50 (MCF7 [2]): 19 µM
IC50 (A549): 13.3 µM
IC50 (HT-29): 18 µM

Brc1ccc(-c2nnc(C(NCc3ccccc3)c3ccc[nH]3)o2)cc1 (stereo not drawn)
IC50 [1]: 70.6 µM
IC50 (MCF7 [2]): 96.6 µM
IC50 (A549): 87.2 µM
IC50 (HT-29): 58.3 µM

COc1ccc(-c2nnc(C(NCc3ccccc3)c3ccc[nH]3)o2)cc1 (stereo not drawn)
IC50 [1]: 170 µM
IC50 (MCF7 [2]): 460 µM
IC50 (A549): 326 µM
IC50 (HT-29): 344 µM

Clc1ccc(CNC(c2ccc[nH]2)c2nnc(-c3ccc(Br)cc3)o2)cc1Cl (stereo not drawn)
IC50 [1]: 45.3 µM
IC50 (MCF7 [2]): 31 µM
IC50 (A549): 17.3 µM
IC50 (HT-29): 20 µM

Clc1ccc(-c2nnc(C(NCc3ccccc3)c3ccc[nH]3)o2)cc1Cl (stereo not drawn)
IC50 [1]: 15.2 µM
IC50 (MCF7 [2]): 13.9 µM
IC50 (A549): 25.5 µM
IC50 (HT-29): 41.7 µM
